ChEMBL document CHEMBL1123440, “Mitomycin C analogues with increased metal complexing ability” (J Med Chem, 1986)

How the values were obtained:
[1] = tested on: P388; experiment: Antitumor activity against P-388 leukemia in mice, activity is expressed as Minimum effective dose; format: functional; conditions: Mus musculus, read-out: MED
Procedure, shortened: (§1)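 P388 ascites, 10⁶ cells implanted ip in female CDF1 mice. Six mice per dose of analogue, with 10 saline-injected controls. Each test group carried its own mitomycin C positive control, six mice per dose. Read-out is median survival time (MST). %T/C = MST treated/MST control × 100, taken at the optimal dose. MED is the dose giving %T/C 125. 30-day survivors were counted.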

[2] = tested on: P388; experiment: Antitumor activity against P-388 leukemia in mice, activity is expressed as maximum effect (% T/C) = MST(median survival time) treated/ MST control in the present of Mitomycin C; format: functional, Mus musculus; procedure, shortened: as §1
[3] = tested on: P388; experiment: (§2) Antitumor activity against P-388 leukemia in mice, activity is expressed as maximum effect (% T/C) = MST(median survival time) treated/ MST control in the presence of compound only; format: functional, Mus musculus; procedure, shortened: as §1
[4] = tested on: P388; experiment: Antitumor activity against P-388 leukemia in mice, activity is expressed as Optimal dose; format: functional, Mus musculus; procedure, shortened: as §1
[5] = Ratio value, Optimal dose / Minimum effective dose; format: functional
Procedure, shortened: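 Therapeutic ratio from the P388 ip survival test in female CDF1 mice (10⁶ ascites cells). Calculated as optimal dose divided by minimum effective dose. The minimum effective dose is the dose giving %T/C 125.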

[6] = Partition coefficient (logP); format: physicochemical; conditions: octanol/water
Procedure, shortened: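 Shake-flask distribution between n-octanol and water containing phosphate buffer at pH 7.4, run by the Hansch method.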

[7] = organism: Mus musculus; experiment: Compound was tested for antitumor activity against P-388 leukemia in mice, activity is expressed as maximum effect (% T/C) = MST(median survival time) treated/ MST control in the pr; format: functional; procedure, shortened: as §1
[8] = organism: Mus musculus; experiment: Compound was tested for antitumor activity against P-388 leukemia in mice, activity is expressed as maximum effect (% T/C) = MST(median survival time) treated/ MST control in the presence of compound only; 132->344; format: functional; procedure, shortened: as §1
[9] = organism: Mus musculus; experiment: Compound was tested for antitumor activity against P-388 leukemia in mice, activity is expressed as Optimal dose; 3.2-4.8; format: functional
[10] = organism: Mus musculus; experiment: as §2; format: functional; procedure, shortened: as §1

Row | SMILES | minimal effective dose [1] [mg/kg] | T/C [2] [%] | T/C [3] [%] | OD [4] [mg/kg] | Ratio [5] | logP [6] | T/C [7] [%] | T/C [8] [%] | OD [9] [mg/kg] | T/C [10] [%]
1 | CO[C@@]12C(COC(N)=O)C3=C(C(=O)C(C)=C(NCC(O)CO)C3=O)N1CC1NC12 (stereo partly drawn) | 6.4 | 205 | 175 | 25.6 | 4 | – | – | – | – | –
2 | CO[C@@]12C(COC(N)=O)C3=C(C(=O)C(C)=C(NCCC(=O)O)C3=O)N1CC1NC12 (stereo partly drawn) | 25.6 | 194 | 133 | 25.6 | – | – | – | – | – | –
3 | CO[C@@]12C(COC(N)=O)C3=C(C(=O)C(C)=C(NC(CO)C(=O)O)C3=O)N1CC1NC12 (stereo partly drawn) | 6.4 | 263 | 138 | 25.6 | – | – | – | – | – | –
4 | CO[C@@]12C(COC(N)=O)C3=C(C(=O)C(C)=C(NCCCN)C3=O)N1CC1NC12 (stereo partly drawn) | 6.4 | 279 | 147 | 25.6 | 4 | -1.3 | – | – | – | –
5 | CO[C@@]12C(COC(N)=O)C3=C(C(=O)C(C)=C(NCCNCCO)C3=O)N1CC1NC12 (stereo partly drawn) | 12.8 | 156 | 133 | 12.8 | 1 | -0.57 | – | – | – | –
6 | CO[C@@]12C(COC(N)=O)C3=C(C(=O)C(C)=C(NCCNCCN)C3=O)N1CC1NC12 (stereo partly drawn) | – | 178 | 100 | – | – | -1.14 | – | – | – | –
7 | CO[C@@]12C(COC(N)=O)C3=C(C(=O)C(C)=C(NCc4ccccn4)C3=O)N1CC1NC12 (stereo partly drawn) | 1.6 | 272 | 233 | 25.6 | 16 | -0.09 | – | – | – | –
8 | CO[C@@]12C(COC(N)=O)C3=C(C(=O)C(C)=C(NCCc4c[nH]cn4)C3=O)N1CC1NC12 (stereo partly drawn) | 1.6 | 213 | 163 | 25.6 | 16 | -0.19 | – | – | – | –
9 | CO[C@@]12C(COC(N)=O)C3=C(C(=O)C(C)=C(NCCC(N)C(=O)O)C3=O)N1CC1NC12 (stereo partly drawn) | 6.4 | 206 | 139 | 25.6 | – | – | – | – | – | –
10 | CCOC(=O)C(CO)NC1=C(C)C(=O)C2=C(C1=O)C(COC(N)=O)[C@@]1(OC)C3NC3CN21 (stereo partly drawn) | 3.2 | 194 | 156 | 25.6 | – | – | – | – | – | –
11 | CO[C@@]12C(COC(N)=O)C3=C(C(=O)C(C)=C(N(C)CCc4ccccn4)C3=O)N1CC1NC12 (stereo partly drawn) | < 0.2 | 319 | 300 | 12.8 | > 64 | 0.37 | – | – | – | –
12 | CO[C@@]12C(COC(N)=O)C3=C(C(=O)C(C)=C(NCCCN(CCO)CCO)C3=O)N1CC1NC12 (stereo partly drawn) | 25.6 | 279 | 137 | 25.6 | 1 | -0.36 | – | – | – | –
13 | CO[C@@]12C(COC(N)=O)C3=C(C(=O)C(C)=C(NCCOCCO)C3=O)N1CC1NC12 (stereo partly drawn) | 0.4 | 213 | 181 | 25.6 | 64 | -0.71 | – | – | – | –
14 | CO[C@@]12C(COC(N)=O)C3=C(C(=O)C(C)=C(NCCc4ccccn4)C3=O)N1CC1NC12 (stereo partly drawn) | 0.2 | – | >375 | 25.6 | 128 | -0.09 | 319 | – | – | –
15 | CO[C@@]12[C@H](COC(N)=O)C3=C(C(=O)C(C)=C(N)C3=O)N1C[C@@H]1N[C@@H]12 [MITOMYCIN] | 0.2 | – | – | – | 24 | – | – | 132 | 3.2 | –
16 | CO[C@@]12C(COC(N)=O)C3=C(C(=O)C(C)=C(NCCCCN=C(N)N)C3=O)N1CC1NC12 (stereo partly drawn) | 1.6 | 263 | 156 | 25.6 | 16 | – | – | – | – | –
17 | CO[C@@]12C(COC(N)=O)C3=C(C(=O)C(C)=C(NC(C)C(=O)O)C3=O)N1CC1NC12 (stereo partly drawn) | – | 132 | 109 | 12.8 | – | – | – | – | – | –
18 | COC(=O)C(CCSC)NC1=C(C)C(=O)C2=C(C1=O)C(COC(N)=O)[C@@]1(OC)C3NC3CN21 (stereo partly drawn) | 3.2 | 250 | 131 | 6.4 | – | – | – | – | – | –
19 | CO[C@@]12C(COC(N)=O)C3=C(C(=O)C(C)=C(NCCc4ccncc4)C3=O)N1CC1NC12 (stereo partly drawn) | 3.2 | 233 | – | 25.6 | 8 | 0.31 | – | – | – | 167
20 | CO[C@@]12C(COC(N)=O)C3=C(C(=O)C(C)=C(NCCc4ccco4)C3=O)N1CC1NC12 (stereo partly drawn) | 1.6 | 156 | 328 | 25.6 | 16 | – | – | – | – | –
21 | CO[C@@]12C(COC(N)=O)C3=C(C(=O)C(C)=C(NCC(O)CN)C3=O)N1CC1NC12 (stereo partly drawn) | 12.8 | >344 | 122 | 12.8 | – | – | – | – | – | –
22 | CO[C@@]12C(COC(N)=O)C3=C(C(=O)C(C)=C(NCCNc4ccc([N+](=O)[O-])cn4)C3=O)N1CC1NC12 (stereo partly drawn) | 2.6 | 250 | 144 | 12.8 | 8 | 0.77 | – | – | – | –
23 | CO[C@@]12C(COC(N)=O)C3=C(C(=O)C(C)=C(N(CCN)CCN)C3=O)N1CC1NC12 (stereo partly drawn) | 3.2 | 276 | 129 | 25.6 | 8 | – | – | – | – | –
24 | CO[C@@]12C(COC(N)=O)C3=C(C(=O)C(C)=C(NC(CCN=C(N)N)C(=O)O)C3=O)N1CC1NC12 (stereo partly drawn) | 6.4 | 263 | 138 | 25.6 | – | – | – | – | – | –
